Measured values reported in ChEMBL document CHEMBL5260851, “Iodinated Choline Transport-Targeted Tracers” (J Med Chem, 2020).

Legend:
[1] = Cytotoxicity against human BJ cells; assay type: toxicity, cell-based
[2] = Displacement of [3H]-choline from choline transporter in human PC-3 cells preincubated with [3H]-choline for 15 mins followed by compound addition and measured after 60 mins; assay type: cell-based
[3] = Cytotoxicity against human MRC5 cells; assay type: toxicity, cell-based
[4] = Stability in human plasma assessed as parent compound remaining at 2 uM after 2 hrs by RF-MS analysis; assay type: ADME, cell-free; conditions: read-out: Stability
Procedure, shortened: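 Compound at 2 μM final (DMSO ≤0.1%) incubated in human plasma at 37 °C, sampled at 0, 15, 30, 60 and 120 min. Quenched with ACN–methanol (2:1) and measured by RapidFire-MS/MS (ESI+, MRM). The value is the percent of parent remaining.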

[5] = Stability in human liver microsomes assessed as parent compound remaining at 2 uM after 60 mins in presence of NADPH generating system by RF-MS analysis; assay type: ADME, Microsome; conditions: read-out: Stability
Procedure, shortened: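 Compound at 2 μM with human liver microsomes (0.5 mg·mL⁻¹) and an NADPH-generating system (NADP⁺, isocitrate dehydrogenase, isocitric acid, MgSO4) in 0.1 M phosphate buffer at 37 °C. Samples taken at 0, 15, 30 and 60 min, quenched with ACN–methanol (2:1), freeze-dried, and analysed by RapidFire-MS against an internal standard.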

[6] = Displacement of [3H]-choline from choline transporter in human U-87 MG cells preincubated with [3H]-choline for 15 mins followed by compound addition and measured after 60 mins; assay type: cell-based
Procedure, shortened: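 PC-3 cells were grown in F12 Ham with 10% FBS, 0.25% bicarbonate and pen/strep; U-87 MG cells in DMEM with 10% FBS, 0.1 mM NEAA and 1.0 mM pyruvate; both at 37 °C, 5% CO2, used at 70–90% confluence. [3H]choline was added in Tris uptake buffer (pH 7.4), then compound in triplicate over 10 concentrations; readout was radioactivity per g of protein (BCA), with IC50 from a sigmoidal fit.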

PC-3 [7] = assay: Biodistribution in human PC-3 cells xenografted mouse measured after 3 hrs by SPECT method; assay type: ADME, organism-based; conditions: in vivo
Procedure, shortened: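 Mice carried subcutaneous PC-3 xenografts. Static whole-body SPECT scans of 30 min under 2% isoflurane were run at 1, 3 and 24 h p.i., then a 20 min double CT.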

PC-3 [8] = assay: Biodistribution in human PC-3 cells xenografted mouse measured after 3 hrs by PET method; assay type: ADME, organism-based; conditions: in vivo
Procedure, shortened: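 Mice carried subcutaneous PC-3 xenografts (5 × 10⁶ cells, right flank), with tumors at 100–300 mm³. [18F]fluorocholine 5–7 MBq was given retro-orbitally.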

IC50 [2] | remaining at 2 h, 2 µM [4] | remaining at 1 h, 2 µM [5] | IC50 [6] | Drug uptake (PC-3 [7]) | Drug uptake (PC-3 [8]) | SMILES | IC50 [1] | IC50 [3]
0.91 µM | 91% | 79% |  |  |  | OCC[N+]1(CCCCCCOc2cccc(I)c2)CCCC1 | > 50 µM | > 50 µM
1.4 µM | 86% | 86% |  |  |  | C[N+](C)(CCO)CCCCCCOc1cccnc1I | > 50 µM | > 50 µM
1.2 µM | 80% | 100% | 0.78 µM |  |  | C[N+](C)(CCO)CCc1cccc(I)c1 | > 50 µM | > 50 µM
15 µM |  |  |  |  |  | OCC[N+]1(CCOc2cccc(I)c2)CCCC1 | > 50 µM | > 50 µM
8.6 µM |  |  |  |  |  | C[N+](C)(CCO)CCc1ccc(I)cc1 | > 50 µM | > 50 µM
1.3 µM | 90% | 89% |  |  |  | C[N+](C)(CCO)CCCCOc1ccc(-c2ccccc2)cc1I |  | 
34 µM |  |  |  |  |  | COc1ccc(CCC[N+](C)(C)CCO)cc1I | > 50 µM | > 50 µM
0.044 µM | 83% | 85% |  |  |  | C[N+](C)(CCO)CCCCCCOc1cccc(I)c1 | > 50 µM | > 50 µM
 |  |  |  | Not Active |  | CS(=O)(=O)[O-].OCC[N+]1(Cc2cccc([123I])c2)CCCC1 |  | 
36 µM |  |  |  |  |  | C[N+](C)(CCO)CCCCC#CI | > 50 µM | > 50 µM
18 µM |  |  |  |  |  | OCC[N+]1(CCCCC#CI)CCCC1 | > 50 µM | > 50 µM
908 µM |  |  |  |  |  | OCCN1CC[N+](CCO)(Cc2ccccc2I)CC1 | > 50 µM | > 50 µM
273 µM |  |  |  |  |  | OCC[N+]1(Cc2ccc(I)cc2)CCOCC1 | > 50 µM | > 50 µM
 |  |  |  | Not Active |  | C[N+](C)(CCO)CCCCCCOc1cccc([123I])c1.[Br-] |  | 
2.1 µM | 85% | 82% | 1.7 µM |  |  | CCCCCCCCCCOc1ccc(CCC[N+](C)(C)CCO)cc1I |  | 
18 µM |  |  |  |  |  | OCC[N+]1(CCOc2ccc(I)cc2)CCCC1 | > 50 µM | > 50 µM
216 µM |  |  |  |  |  | C[N+](C)(CCO)Cc1ccccc1I | > 50 µM | > 50 µM
0.45 µM | 89% | 86% |  |  |  | C[N+](C)(CCO)CCc1ccc(I)s1 | > 50 µM | > 50 µM
8.1 µM | 85% | 100% | 4.3 µM |  |  | CC[N+](CC)(CCO)Cc1ccccc1I | > 50 µM | > 50 µM
11 µM | 81% | 74% | 3.3 µM |  |  | OCC[N+]1(Cc2ccc(I)cc2)CCCC1 [listing 1 of 2 here] | > 50 µM | > 50 µM
18 µM |  |  |  |  |  | Cc1ccc(OCCCC[N+](C)(C)CCO)c(I)n1 | > 50 µM | > 50 µM
5.1 µM | 91% | 70% |  |  |  | OCC[N+]1(CCCCOc2ccccc2I)CCCC1 | > 50 µM | > 50 µM
28 µM | 66% | 90% | 8.8 µM |  |  | OCC[N+]1(Cc2cccc(I)c2)CCCC1 | > 50 µM | > 50 µM
23 µM |  |  |  |  |  | C[N+](C)(CCO)CCOc1ccc(I)cc1 | > 50 µM | > 50 µM

IC50 [2] | remaining at 2 h, 2 µM [4] | remaining at 1 h, 2 µM [5] | IC50 [6] | Drug uptake (PC-3 [7]) | Drug uptake (PC-3 [8]) | SMILES | IC50 [1] | IC50 [3]
11 µM | 91% | 54% |  |  |  | C[N+](C)(CCO)CCCCOc1ccccc1I | > 50 µM | > 50 µM
16 µM |  |  | 23 µM |  |  | OCC[N+]1(Cc2ccc(I)cc2)CCCC1 [listing 2 of 2 here] |  | 
0.41 µM | 60% | 93% | 2.1 µM |  |  | CCCCCCOc1ccc(CCC[N+](C)(C)CCO)cc1I |  | 
197 µM |  |  |  |  |  | C[N+]1(Cc2ccccc2I)CCCC(O)C1 (stereo not drawn) | > 50 µM | > 50 µM
106 µM |  |  |  |  |  | C[N+]1(CCc2ccc(I)cc2)CCCC(O)C1 (stereo not drawn) | > 50 µM | > 50 µM
4.7 µM | 81% | 78% |  |  |  | OCC[N+]1(CCOc2ccccc2I)CCCC1 | > 50 µM | > 50 µM
20 µM |  |  |  |  |  | C[N+](C)(CF)CCO |  | 
 |  |  |  |  | Not Active | C[N+](C)(C[18F])CCO.[Cl-] |  | 
30 µM |  |  |  |  |  | C[N+](C)(CCCCO)CCc1ccc(I)s1 | > 50 µM | > 50 µM
10 µM | 86% | 86% |  |  |  | OCC[N+]1(CCc2ccc(I)s2)CCCC1 | > 50 µM | > 50 µM
0.14 µM | 89% | 92% |  |  |  | C[N+](C)(CCO)CCCCCCOc1ccc(I)c([N+](=O)[O-])c1 | > 50 µM | > 50 µM
24 µM |  |  |  |  |  | COc1ccc(CC[N+](C)(C)CCO)cc1I | > 50 µM | > 50 µM
77 µM |  |  | 77 µM |  |  | CC[N+](CC)(CCO)Cc1ccc(I)cc1 | > 50 µM | > 50 µM
1.1 µM |  |  |  |  |  | C[N+](C)(CCCO)CCc1ccc(I)s1 | > 50 µM | > 50 µM
53 µM |  |  |  |  |  | COc1c(I)cc(CC[N+](C)(C)CCO)cc1I | > 50 µM | > 50 µM
4.7 µM |  |  |  |  |  | C[N+](C)(C)CCO [CHOLINE] |  | 
133 µM |  |  | 25 µM |  |  | C[N+](C)(CCO)Cc1cccc(I)c1 | > 50 µM | > 50 µM
43 µM |  |  |  |  |  | OCC[N+]1(Cc2ccccc2I)CCOCC1 | > 50 µM | > 50 µM
130 µM |  |  | 129 µM |  |  | C[N+](C)(CCO)Cc1ccc(I)cc1 | > 50 µM | > 50 µM
25 µM |  |  |  |  |  | C[N+](C)(CCO)CCOc1ccccc1I | > 50 µM | > 50 µM
3 µM | 89% | 95% |  |  |  | C[N+](C)(CCO)CCCC#CI | > 50 µM | > 50 µM
217 µM |  |  |  |  |  | OCC[N+]1(Cc2ccccc2I)CCCCC1 | > 50 µM | > 50 µM
22 µM |  |  |  |  |  | C[N+](C)(CCO)CCOc1cccc(I)c1 | > 50 µM | > 50 µM

SMILES | IC50 [2] | remaining at 2 h, 2 µM [4] | remaining at 1 h, 2 µM [5] | IC50 [6] | Drug uptake (PC-3 [7]) | Drug uptake (PC-3 [8]) | IC50 [1] | IC50 [3]
COc1ccc(CC[N+]23CCC(CC2)C(O)C3)cc1I (stereo not drawn) | 115 µM |  |  |  |  |  | > 50 µM | > 50 µM
OC1C[N+]2(Cc3ccccc3I)CCC1CC2 (stereo not drawn) | 160 µM |  |  |  |  |  | > 50 µM | > 50 µM
OC1C[N+]2(CCc3ccc(I)cc3)CCC1CC2 (stereo not drawn) | 75 µM |  |  |  |  |  | > 50 µM | > 50 µM
OCC[N+]1(CCc2ccc(I)cc2)CCCC1 | 19 µM | 98% | 96% | 29 µM |  |  | > 50 µM | > 50 µM
C[N+]1(C)CCOC(O)(c2ccc(-c3ccc(C4(O)C[N+](C)(C)CCO4)cc3)cc2)C1 (stereo not drawn) | 36 µM |  |  |  |  |  |  | 
